Test results published in ChEMBL document CHEMBL1240390, “Activity of dalbavancin against Bacillus anthracis in vitro and in a mouse inhalation anthrax model” (Antimicrob Agents Chemother, 2010).
In brackets after ≈: the same amount, converted by molar mass.

How the values were obtained:
[1] = Cmax in ICR mouse at 5 mg/kg, ip after 2 hrs; type: ADME, organism-based; design: dose 5 mg/kg, route intraperitoneal; conditions: in vivo
In short: (§1)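 Female ICR mice, 23 to 27 g, given single 5 or 20 mg/kg doses i.p. or i.v. (tail vein) in 5% glucose. Plasma was taken by cardiac puncture under halothane at 0.08 to 144 h, with 3 mice per route, dose and time point. Total drug was measured by microbiological agar diffusion assay; parameters came from noncompartmental analysis.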

[2] = Ratio of fCmax in ICR mouse at 5 mg/kg, ip after 2 hrs to MIC for Bacillus anthracis Ames; type: functional; conditions: route intraperitoneal
In short: (§2)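 Female ICR mice (23 to 27 g) received a single i.p. dose of 5 or 20 mg/kg in 5% glucose. Plasma was taken by cardiac puncture from 0.08 to 144 h, with 3 mice per dose and time point. Total drug was measured by microbiological agar diffusion, and parameters were derived noncompartmentally. Free values assume 1.6% unbound and are divided by the Ames-strain MIC.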

[3] = AUC (0-infinity) in ICR mouse at 20 mg/kg, iv; type: ADME, organism-based; design: time infinity, dose 20 mg/kg, route intravenous; conditions: plasma; in short: as §1
Bacillus anthracis [4] = experiment: Antimicrobial activity against Bacillus anthracis str. Ames infected in BALB/c mouse prophylaxis model assessed as mouse survival at 60 mg/kg, ip administered 48 hrs post infection every 36 hrs for 14 days measured after 42 days; type: functional; conditions: route intraperitoneal
Bacillus anthracis [5] = experiment: Antimicrobial activity against Bacillus anthracis str. Ames infected in BALB/c mouse prophylaxis model assessed as mouse survival at >=30 mg/kg, ip administered 24 hrs post infection every 36 hrs for 14 days measured after 42 days; type: functional
Mus musculus [6] = experiment: fCmax in ICR mouse at 20 mg/kg, ip after 2 hrs; type: ADME, organism-based; design: dose 20 mg/kg, route intraperitoneal; conditions: in vivo
Mus musculus [7] = experiment: fCmax in ICR mouse at 5 mg/kg, ip after 2 hrs; type: ADME, organism-based; design: dose 5 mg/kg, route intraperitoneal; conditions: in vivo
[8] = Cmax in ICR mouse at 20 mg/kg, ip after 2 hrs; type: ADME, organism-based; design: dose 20 mg/kg, route intraperitoneal; conditions: in vivo; in short: as §1
Bacillus anthracis [9] = experiment: Antimicrobial activity against Bacillus anthracis str. Ames infected in BALB/c mouse prophylaxis model assessed as mouse survival at >=15 mg/kg, ip administered 24 hrs post infection every 36 hrs for 14 days measured after 42 days; type: functional
Bacillus anthracis [10] = experiment: Antimicrobial activity against Bacillus anthracis after 18-24 hrs by broth microdilution method; type: functional
Bacillus anthracis [11] = experiment: Antimicrobial activity against Bacillus anthracis str. Ames infected in BALB/c mouse assessed as mouse survival at 30 mg/kg, ip bid administered 24 hrs post infection for 14 days measured after 42 days; type: functional; conditions: route intraperitoneal
[12] = Half life in ICR mouse at 5 mg/kg, ip; type: ADME, organism-based; design: dose 5 mg/kg, route intraperitoneal; conditions: in vivo; in short: as §1
[13] = AUC in patient with skin and soft tissue infections at 1000 mg, iv after 7 days; type: ADME, organism-based; conditions: human, plasma
Mus musculus [14] = experiment: fAUC in ICR mouse at 20 mg/kg, ip; type: ADME, organism-based; design: dose 20 mg/kg, route intraperitoneal; conditions: in vivo
[15] = Ratio of fAUC in ICR mouse at 5 mg/kg, ip to MIC against Bacillus anthracis Ames; type: functional; conditions: route intraperitoneal; in short: as §2
[16] = Ratio of fCmax in ICR mouse at 20 mg/kg, ip single dose after 2 hrs to MIC for Bacillus anthracis Ames; type: functional; conditions: route intraperitoneal; in short: as §2
Bacillus anthracis [17] = experiment: Antimicrobial activity against Bacillus anthracis str. Ames infected in BALB/c mouse prophylaxis model assessed as mouse survival at 60 mg/kg, ip administered 36 hrs post infection every 36 hrs for 14 days measured after 42 days; type: functional; conditions: route intraperitoneal
Bacillus anthracis [18] = experiment: Antimicrobial activity against Bacillus anthracis str. Ames after 18-24 hrs by broth microdilution method; type: functional
Mus musculus [19] = experiment: T>MIC in ICR mouse at 5 mg/kg, ip; type: ADME, organism-based; design: dose 5 mg/kg, route intraperitoneal; conditions: in vivo
Mus musculus [20] = experiment: fAUC in ICR mouse at 5 mg/kg, ip; type: ADME, organism-based; design: dose 5 mg/kg, route intraperitoneal; conditions: in vivo
[21] = AUC (0-infinity) in ICR mouse at 5 mg/kg, iv; type: ADME, organism-based; design: time infinity, dose 5 mg/kg, route intravenous; conditions: plasma; in short: as §1
[22] = Plasma concentration in ICR mouse at 20 mg/kg, ip after 6 days; type: ADME, organism-based; design: dose 20 mg/kg, route intraperitoneal; in short: as §1
[23] = Ratio of fAUC in ICR mouse at 20 mg/kg, ip to MIC against Bacillus anthracis Ames; type: functional; conditions: route intraperitoneal; in short: as §2
Bacillus anthracis [24] = experiment: Antimicrobial activity against Bacillus anthracis str. Ames infected in BALB/c mouse prophylaxis model assessed as mouse survival at 120 mg/kg, ip administered 48 hrs post infection every 72 hrs for 14 days measured after 42 days; type: functional; conditions: route intraperitoneal
[25] = AUC (0-infinity) in ICR mouse at 5 mg/kg, ip; type: ADME, organism-based; design: dose 5 mg/kg, route intraperitoneal, time infinity; conditions: plasma; in short: as §1
Bacillus anthracis [26] = experiment: Antimicrobial activity against Bacillus anthracis str. Ames infected in BALB/c mouse prophylaxis model assessed as mouse survival at 120 mg/kg, ip administered 36 hrs post infection every 72 hrs for 14 days measured after 42 days; type: functional; conditions: route intraperitoneal
[27] = Half life in ICR mouse at 20 mg/kg, ip; type: ADME, organism-based; design: dose 20 mg/kg, route intraperitoneal; conditions: in vivo; in short: as §1
[28] = AUC (0-infinity) in ICR mouse at 20 mg/kg, ip; type: ADME, organism-based; design: time infinity, dose 20 mg/kg, route intraperitoneal; conditions: plasma; in short: as §1
Mus musculus [29] = experiment: T>MIC in ICR mouse at 20 mg/kg, ip; type: ADME, organism-based; design: dose 20 mg/kg, route intraperitoneal; conditions: in vivo

CN[C@H]1C(=O)N[C@@H]2Cc3ccc(cc3)Oc3cc4cc(c3O[C@@H]3O[C@H](C(=O)O)[C@@H](O)[C@H](O)[C@H]3NC(=O)CCCCCCCCC(C)C)Oc3ccc(cc3Cl)[C@@H](O)[C@@H]3NC(=O)[C@H](NC(=O)[C@@H]4NC(=O)[C@@H](NC2=O)c2cc(cc(O)c2Cl)Oc2cc1ccc2O)c1ccc(O)c(c1)-c1c(O[C@H]2O[C@H](CO)[C@@H](O)[C@H](O)[C@@H]2O)cc(O)cc1[C@@H](C(=O)NCCCN(C)C)NC3=O [DALBAVANCIN]
Cmax [1]: 15200 ng/mL
Ratio [2]: 4
AUC(0-inf) [3]: 1070 µg·h/mL
Activity (Bacillus anthracis [4]): 70%
Activity (Bacillus anthracis [5]): 80%
fCmax (Mus musculus [6]): 1.14 mg/L
fCmax (Mus musculus [7]): 0.24 mg/L
Cmax [8]: 71.3 µg/mL
Activity (Bacillus anthracis [9]): 80%
MIC50 (Bacillus anthracis [10]): 0.06 µg/mL (≈ 0.033 µM)
MIC90 (Bacillus anthracis [10]): 0.25 µg/mL (≈ 0.138 µM)
Activity (Bacillus anthracis [11]): 100%
half-life [12]: 2.23 days
AUC at 168 h [13]: 756 µg·h/mL
fAUC (Mus musculus [14]): 13.6 mg·h/L
Ratio [15]: 46.7
Ratio [16]: 19
Activity (Bacillus anthracis [17]): 70%
MIC (Bacillus anthracis [18]): 0.06 µg/mL (≈ 0.033 µM)
T>MIC (Mus musculus [19]): 17.8 h
fAUC (Mus musculus [20]): 2.8 mg·h/L
AUC(0-inf) [21]: 200 µg·h/mL
concentration at 144 h [22]: ≥ 400 ng/mL
Ratio [23]: 227
Activity (Bacillus anthracis [24]): 70%
AUC(0-inf) [25]: 176 µg·h/mL
Activity (Bacillus anthracis [26]): 70%
half-life [27]: 2.23 days
AUC(0-inf) [28]: 848 µg·h/mL
T>MIC (Mus musculus [29]): 38 h

CN[C@H](CC(C)C)C(=O)N[C@H]1C(=O)N[C@@H](CC(N)=O)C(=O)N[C@H]2C(=O)N[C@H]3C(=O)N[C@H](C(=O)N[C@H](C(=O)O)c4cc(O)cc(O)c4-c4cc3ccc4O)[C@H](O)c3ccc(c(Cl)c3)Oc3cc2cc(c3O[C@@H]2O[C@H](CO)[C@@H](O)[C@H](O)[C@H]2O[C@H]2C[C@](C)(N)[C@H](O)[C@H](C)O2)Oc2ccc(cc2Cl)[C@H]1O [VANCOMYCIN]
MIC (Bacillus anthracis [10]): 2 µg/mL (≈ 1.38 µM)
